pIC50: −log10 of the molar value. Each block holds one compound with its values, some of them ahead of it.
What was measured:
K562 = assay: Cytotoxicity against human K562 cells after 72 hrs by Calcein AM assay; format: ADME, cell-based; conditions: K562, 72 h
MCF7 = assay: Cytotoxicity against human MCF7 cells after 72 hrs by Calcein AM assay; format: ADME, cell-based; conditions: MCF7, 72 h
Nicotiana tabacum [1] = assay: Cytokinin activity in tobacco callus assessed as stimulation of callus growth at 100 uM relative to 6-benzylaminopurine; format: functional
Summary of the method: (§1)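 Compounds dissolved in DMSO, diluted with water to 5 × 10^-2 M stock, then diluted in medium to 10^-8 to 10^-4 M. Final DMSO ≤0.2%; solvent control 0.2% DMSO. Readout was cytokinin-dependent tobacco callus growth. Activity is expressed relative to 10^-6 M BAP (=100%) at each compound's optimal concentration. Five replicates per concentration; whole test run at least twice.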

BJ = assay: Cytotoxicity against human BJ cells after 72 hrs by MTT assay; format: ADME, cell-based
Amaranthus = assay: Cytokinin activity in cotyledons assessed as dark induction of betacyanin synthesis at 100 uM relative to 6-benzylaminopurine; format: functional
Triticum aestivum = assay: Cytokinin activity in wheat leaf assessed as stimulation of retention of chlorophyll in excised leaves at 0.1 mM relative to 6-benzylaminopurine; format: functional
Nicotiana tabacum [2] = assay: Cytokinin activity in tobacco callus assessed as stimulation of callus growth at 1 uM relative to 6-benzylaminopurine; format: functional
Nicotiana tabacum [3] = assay: Cytokinin activity in tobacco callus assessed as stimulation of callus growth at 10 uM relative to 6-benzylaminopurine; format: functional; summary of the method: as §1
[4] = Stability assessed as compound peak area at pH 3 after 24 hrs by HPLC-PDA method; format: physicochemical; conditions: read-out: Stability
Summary of the method: (§2)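 10^-2 M methanol solution diluted to 10^-4 M in McIlvaine buffer at pH 3, 4, 5, 6 or 7, then incubated at 25 °C. Direct injection onto reversed-phase C18 after 1 h and again after 24 h. Methanol/15 mM formic acid (pH 4, ammonium) gradient at 0.3 mL/min, PDA at 270 nm. Parent and released free base (m-topolin) reported as peak area %.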

[5] = Stability assessed as free base release at pH 3 after 1 hr by HPLC-PDA method; format: physicochemical; conditions: pH 3, 1 h; summary of the method: as §2
[6] = Stability assessed as free base release at pH 7 after 1 hr by HPLC-PDA method; format: physicochemical; conditions: pH 7, 1 h; summary of the method: as §2
[7] = Stability assessed as compound peak area at pH 6 after 1 hr by HPLC-PDA method; format: physicochemical; conditions: read-out: Stability; summary of the method: as §2
[8] = Stability assessed as compound peak area at pH 3 after 1 hr by HPLC-PDA method; format: physicochemical; conditions: read-out: Stability; summary of the method: as §2
[9] = Stability assessed as free base release at pH 6 after 24 hr by HPLC-PDA method; format: physicochemical; conditions: pH 6, 24 h; summary of the method: as §2
[10] = Stability assessed as free base release at pH 5 after 1 hr by HPLC-PDA method; format: physicochemical; conditions: pH 5, 1 h; summary of the method: as §2
[11] = Stability assessed as free base release at pH 7 after 24 hr by HPLC-PDA method; format: physicochemical; conditions: pH 7, 24 h; summary of the method: as §2
[12] = Stability assessed as compound peak area at pH 4 after 24 hrs by HPLC-PDA method; format: physicochemical; conditions: read-out: Stability; summary of the method: as §2
[13] = Stability assessed as compound peak area at pH 7 after 1 hr by HPLC-PDA method; format: physicochemical; conditions: read-out: Stability; summary of the method: as §2
[14] = Stability assessed as free base release at pH 6 after 1 hr by HPLC-PDA method; format: physicochemical; conditions: pH 6, 1 h; summary of the method: as §2
[15] = Stability assessed as free base release at pH 5 after 24 hr by HPLC-PDA method; format: physicochemical; conditions: pH 5, 24 h; summary of the method: as §2
[16] = Stability assessed as compound peak area at pH 4 after 1 hr by HPLC-PDA method; format: physicochemical; conditions: read-out: Stability; summary of the method: as §2
[17] = Stability assessed as compound peak area at pH 5 after 1 hr by HPLC-PDA method; format: physicochemical; conditions: read-out: Stability; summary of the method: as §2
[18] = Stability assessed as free base release at pH 4 after 1 hr by HPLC-PDA method; format: physicochemical; conditions: pH 4, 1 h; summary of the method: as §2
[19] = Stability assessed as free base release at pH 3 after 24 hr by HPLC-PDA method; format: physicochemical; conditions: pH 3, 24 h; summary of the method: as §2
[20] = Stability assessed as compound peak area at pH 5 after 24 hrs by HPLC-PDA method; format: physicochemical; conditions: read-out: Stability; summary of the method: as §2
[21] = Stability assessed as compound peak area at pH 6 after 24 hrs by HPLC-PDA method; format: physicochemical; conditions: read-out: Stability; summary of the method: as §2
[22] = Stability assessed as compound peak area at pH 7 after 24 hrs by HPLC-PDA method; format: physicochemical; conditions: read-out: Stability; summary of the method: as §2
[23] = Stability assessed as free base release at pH 4 after 24 hr by HPLC-PDA method; format: physicochemical; conditions: pH 4, 24 h; summary of the method: as §2

SMILES: COc1cccc(OC)c1CNc1ncnc2c1ncn2C1CCCCO1 (stereo not drawn)
- pIC50 (K562): 4.99
- pIC50 (MCF7): < 4.00
- Activity (Nicotiana tabacum [1]): 57%
- pIC50 (BJ): < 4.00
- Activity (Amaranthus): 13%
- Activity (Triticum aestivum): 14%

SMILES: COc1ccccc1CNc1ncnc2c1ncn2C1CCCCO1 (stereo not drawn)
- pIC50 (K562): 4.01
- pIC50 (MCF7): < 4.00
- Activity (Nicotiana tabacum [2]): 93%
- pIC50 (BJ): < 4.00
- Activity (Amaranthus): 84%
- Activity (Triticum aestivum): 104%

SMILES: COc1ccc(CNc2ncnc3c2ncn3C2CCCCO2)c(OC)c1 (stereo not drawn)
- pIC50 (K562): < 4.60
- pIC50 (MCF7): < 4.60
- pIC50 (BJ): < 4.60
- Activity (Amaranthus): 9%
- Activity (Triticum aestivum): 25%

SMILES: COc1ccc(OC)c(CNc2ncnc3c2ncn3C2CCCCO2)c1 (stereo not drawn)
- pIC50 (K562): 4.78
- pIC50 (MCF7): 4.60
- pIC50 (BJ): < 4.00
- Activity (Amaranthus): 28%
- Activity (Nicotiana tabacum [3]): 42%
- Activity (Triticum aestivum): 19%

SMILES: c1ccc(CNc2ncnc3c2ncn3C2CCCCO2)cc1 (stereo not drawn)
- pIC50 (K562): < 4.00
- pIC50 (MCF7): < 4.00
- Activity (Nicotiana tabacum [2]): 102%
- pIC50 (BJ): < 4.00
- Activity (Amaranthus): 114%
- Activity (Triticum aestivum): 104%

SMILES: Oc1ccc(CNc2ncnc3c2ncn3C2CCCCO2)cc1 (stereo not drawn)
- pIC50 (K562): < 4.00
- pIC50 (MCF7): < 4.00
- pIC50 (BJ): < 4.00
- Activity (Amaranthus): 34%
- Activity (Nicotiana tabacum [3]): 20%
- Activity (Triticum aestivum): 4%

SMILES: COc1cccc(CNc2ncnc3c2ncn3C2CCCCO2)c1 (stereo not drawn)
- pIC50 (K562): 4.21
- pIC50 (MCF7): 4.01
- Activity (Nicotiana tabacum [2]): 90%
- pIC50 (BJ): < 4.00
- Activity (Amaranthus): 76%
- Activity (Triticum aestivum): 72%

SMILES: COc1cccc(CNc2ncnc3c2ncn3C2CCCCO2)c1O (stereo not drawn)
- pIC50 (K562): < 4.00
- pIC50 (MCF7): < 4.00
- Activity (Nicotiana tabacum [1]): 12%
- pIC50 (BJ): < 4.00
- Activity (Amaranthus): 18%

- remaining at 24 h [4]: 0.3%
- Activity [5]: 36.2%
- Activity [6]: 0.3%
- remaining at 1 h [7]: 99.6%
- remaining at 1 h [8]: 63.8%
- Activity [9]: 0.6%
- Activity [10]: 0.5%
- Activity [11]: 0.3%
- remaining at 24 h [12]: 37.5%
- remaining at 1 h [13]: 99.7%
- Activity [14]: 0.4%
- Activity [15]: 9.2%
- remaining at 1 h [16]: 97.2%
- remaining at 1 h [17]: 99.5%
- Activity [18]: 2.8%
- Activity [19]: 99.7%
- remaining at 24 h [20]: 90.8%
- remaining at 24 h [21]: 99.4%
- remaining at 24 h [22]: 99.7%
- Activity [23]: 62.5%
SMILES: Oc1cccc(CNc2ncnc3c2ncn3C2CCCO2)c1 (stereo not drawn)
- pIC50 (K562): < 4.00
- pIC50 (MCF7): < 4.00
- Activity (Nicotiana tabacum [2]): 87%
- pIC50 (BJ): < 4.00
- Activity (Amaranthus): 82%
- Activity (Triticum aestivum): 131%

SMILES: COc1cc(OC)c(OC)cc1CNc1ncnc2c1ncn2C1CCCCO1 (stereo not drawn)
- pIC50 (K562): < 4.00
- pIC50 (MCF7): < 4.00
- Activity (Nicotiana tabacum [1]): 11%
- pIC50 (BJ): < 4.00
- Activity (Amaranthus): 3%

SMILES: COc1cc(CNc2ncnc3c2ncn3C2CCCO2)cc(OC)c1 (stereo not drawn)
- pIC50 (K562): < 4.00
- pIC50 (MCF7): < 4.00
- Activity (Nicotiana tabacum [1]): 14%
- pIC50 (BJ): < 4.00
- Activity (Amaranthus): 18%
- Activity (Triticum aestivum): 8%

SMILES: COc1cc(CNc2ncnc3c2ncn3C2CCCO2)ccc1O (stereo not drawn)
- pIC50 (K562): < 4.00
- pIC50 (MCF7): < 4.00
- Activity (Nicotiana tabacum [1]): 13%
- pIC50 (BJ): < 4.00
- Activity (Amaranthus): 17%
- Activity (Triticum aestivum): 4%

SMILES: COc1ccc(CNc2ncnc3c2ncn3C2CCCO2)c(OC)c1OC (stereo not drawn)
- pIC50 (K562): < 4.00
- pIC50 (MCF7): < 4.00
- Activity (Nicotiana tabacum [1]): 7%
- pIC50 (BJ): < 4.00
- Activity (Amaranthus): 15%
- Activity (Triticum aestivum): 9%

SMILES: COc1ccc(OC)c(CNc2ncnc3c2ncn3C2CCCO2)c1 (stereo not drawn)
- pIC50 (K562): < 4.30
- pIC50 (MCF7): < 4.30
- pIC50 (BJ): < 4.30
- Activity (Amaranthus): 41%
- Activity (Nicotiana tabacum [3]): 61%
- Activity (Triticum aestivum): 41%

SMILES: COc1cc(OC)c(OC)cc1CNc1ncnc2c1ncn2C1CCCO1 (stereo not drawn)
- pIC50 (K562): < 4.00
- pIC50 (MCF7): < 4.00
- Activity (Nicotiana tabacum [1]): 14%
- pIC50 (BJ): < 4.00
- Activity (Amaranthus): 14%
- Activity (Triticum aestivum): 9%

SMILES: COc1cc(CNc2ncnc3c2ncn3C2CCCO2)cc(OC)c1OC (stereo not drawn)
- pIC50 (K562): < 4.00
- pIC50 (MCF7): < 4.00
- Activity (Nicotiana tabacum [1]): 4%
- pIC50 (BJ): < 4.00
- Activity (Amaranthus): 17%
- Activity (Triticum aestivum): 10%

SMILES: COc1cc(CNc2ncnc3c2ncn3C2CCCCO2)cc(OC)c1 (stereo not drawn)
- pIC50 (K562): < 4.00
- pIC50 (MCF7): < 4.00
- pIC50 (BJ): < 4.00
- Activity (Amaranthus): 9%
- Activity (Triticum aestivum): 7%

— ChEMBL document CHEMBL1153925, “Synthesis, characterization and biological activity of ring-substituted 6-benzylamino-9-tetrahydropyran-2-yl and 9-tetrahydrofuran-2-ylpurine derivatives” (Bioorg Med Chem, 2009)
